These results are taken from ChEMBL document CHEMBL3124890, “SAR studies on trisubstituted benzimidazoles as inhibitors of Mtb FtsZ for the development of novel antitubercular agents” (J Med Chem, 2013).

In assay [1] the target is T1, Cell division protein FtsZ (Mycobacterium tuberculosis) (UniProt P9WN95).
T1 sequence (whole entry): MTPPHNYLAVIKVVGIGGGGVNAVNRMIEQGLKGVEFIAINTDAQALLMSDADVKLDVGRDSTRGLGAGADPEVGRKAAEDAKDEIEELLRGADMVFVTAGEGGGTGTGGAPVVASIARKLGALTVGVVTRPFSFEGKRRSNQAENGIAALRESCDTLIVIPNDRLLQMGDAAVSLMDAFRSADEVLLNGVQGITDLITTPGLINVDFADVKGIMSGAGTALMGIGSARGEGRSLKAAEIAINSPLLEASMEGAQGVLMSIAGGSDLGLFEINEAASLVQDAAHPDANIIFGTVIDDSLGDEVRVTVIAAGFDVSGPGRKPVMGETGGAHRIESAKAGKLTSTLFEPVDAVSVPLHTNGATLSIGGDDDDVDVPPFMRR
As to the kind of experiment: Inhibition of Mycobacterium tuberculosis FtsZ polymerization expressed in Escherichia coli BL21 (DE3) using GTP as substrate assessed as reduction in density and population of FtsZ polymers at 40 to 80 uM by transmission electron microscopy. The essentials: (§1)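 His-tagged Mtb FtsZ (pET15b, BL21(DE3), Ni-NTA purified) at 5 µM in 50 mM MES, 5 mM MgCl₂, 100 mM KCl, pH 6.5 was preincubated 15 min on ice with 40 or 80 µM compound (ethanol stock). GTP was added to 25 µM and samples were held at 37 °C for 30 min, then diluted 2×, stained with 1% uranyl acetate, and imaged by TEM.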

For assay [2], the target named is T1, Cell division protein FtsZ (Mycobacterium tuberculosis). Nature of the assay: Inhibition of Mycobacterium tuberculosis FtsZ polymerization expressed in Escherichia coli BL21 (DE3) using GTP as substrate by spectrofluorimetric analysis.
The test system of assay [3] is Mycobacterium tuberculosis. Nature of the assay: […]. It is filed as functional. In a few lines: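 Strains were grown at 37 °C in 7H9 Middlebrook broth with 10% OADC, 0.05% Tween and 0.2% glycerol. Compounds were dissolved in DMSO and serially diluted 2-fold, then bacteria were added. Plates were incubated 6 days at 37 °C, then 24 h more with Alamar Blue. MIC was the lowest concentration (μg/mL) that prevented the colour change. Run in triplicate.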

The next assay has as its system Vero. Nature of the assay: Cytotoxicity against Vero cells after 3 days by Alamar Blue assay. It is filed as cell-based. The following applies: Chlorocebus sabaeus, 72 h. In a few lines:
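Vero (African green monkey kidney epithelial) cells were grown without CO₂ in L15 with antibiotics and heat-inactivated calf serum. Cells in medium with 2X Alamar Blue were added at 1.3×10^4 cells/well to 2-fold serial drug dilutions. Plates were incubated 3 days at 37 °C, and IC50 was calculated per the manufacturer's directions.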

Assay [4] has as its target T1, Cell division protein FtsZ (Mycobacterium tuberculosis). As to the kind of experiment: Inhibition of Mycobacterium tuberculosis FtsZ polymerization expressed in Escherichia coli BL21 (DE3) using GTP as substrate assessed as disassembly of FtsZ at 40 to 80 uM by transmission electron microscopy. In a few lines:
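His-tagged Mtb FtsZ (pET15b, BL21(DE3), Ni-NTA purified, Bradford-quantified) at 5 µM in 50 mM MES, 5 mM MgCl₂, 100 mM KCl, pH 6.5 was polymerized with 25 µM GTP at 37 °C for 30 min. Compound (40 or 80 µM, ethanol stock) was then added for 5 min more. Samples were diluted 2×, negatively stained with 1% uranyl acetate, and imaged by TEM.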

The target is the same in assay [5]. As to the kind of experiment: Inhibition of Mycobacterium tuberculosis FtsZ polymerization expressed in Escherichia coli BL21 (DE3) using GTP as substrate assessed as reduction in aggregate formation at 40 to 80 uM by transmission electron microscopy. In a few lines:
as §1

Assay [6] shares this target. As to the kind of experiment: Inhibition of Mycobacterium tuberculosis FtsZ polymerization expressed in Escherichia coli BL21 (DE3) using GTP as substrate assessed as reduction in protofilaments at 40 to 80 uM by transmission electron microscopy. In a few lines: as §1

The structures appear in SMILES notation. In brackets after ≈: the same amount, converted by molar mass. Activity calls are given as the source filed them. The rule behind the calls is not given here.

As usually defined, the MIC is the lowest concentration that inhibits growth of the organism. Read a high MIC as weaker potency. As a reminder, the IC50 is the point on the concentration scale where inhibition reaches its midpoint. As for `CCCCOC(=O)Nc1cc2nc(C3CCCCC3)[nH]c2cc1N(C)C`, the inhibition result in assay [1], in assay [4], in assay [5] and in assay [6] was “Active” throughout. In assay [2], the inhibition result was “Dose-dependent effect”. In addition, the MIC in assay [3] (H37Rv, 144 h) turned out to be 0.06 µg/mL (≈ 0.167 µM); in assay [3] (W210, 144 h), 0.06 µg/mL (≈ 0.167 µM). The same molecule came in with an IC50 with Vero above 100 µg/mL.

In the case of `CCc1ccc(C(=O)Nc2cc3nc(C4CCCCC4)[nH]c3cc2N(C)C)cc1`, the inhibition entry in assay [2] was “Dose-dependent effect”. The MIC in assay [3] (H37Rv, 144 h) turned out to be 0.16 µg/mL (≈ 0.41 µM); in assay [3] (W210, 144 h), 0.16 µg/mL (≈ 0.41 µM). Moreover, the IC50 in the assay on Vero is above 100 µg/mL.

Take `CN(C)c1cc2[nH]c(C3CCCCC3)nc2cc1NC(=O)OCC(F)(F)F`: the inhibition result in assay [2] was “Dose-dependent effect”. The same molecule displayed an MIC in assay [3] (H37Rv, 144 h) of 0.63 µg/mL (≈ 1.64 µM). In the assay on Vero, this molecule had an IC50 above 100 µg/mL.
